Bioassay records (PubChem BioAssay)
In the library only some 9.6% were active in any assay of this set; here they are far more common.
HCT116 bCat-KO: beta-catenin-lacking colon tumor cell growth suppression. 140,000 tested, 1.5% active. viability, % at 10 µM. HCT116 beta-catenin knockout viability, CellTiter-Glo, 60 h; active compounds read low;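 active = viability at or under a set limit, the compound median less 4 SD, cut at about 6% in these data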;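 also: 0% = Hyamine 1622 control at 20 µM and 100% = untreated cell control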
HCT116 PTEN-null: PTEN-deleted cell growth suppression. HCT116 PTEN-null viability, CellTiter-Glo, 60 h; active compounds read low. viability, % at 10 µM. 140,000 tested, 1.2% active. AID 827;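 active = viability at or below a set limit, 4 SD under the median of all tested compounds, cut at about 3.7% in these data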;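 also: PTEN knockout HCT116 line with beta catenin targeted HCT116 as companion control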
PMI act satM6P: PMI (human) activation, high substrate; P34949; coupled PMI enzyme assay, resazurin fluorescence, 20 min; active compounds read high; 1 = untreated enzyme, 0 = substrate-free blank; activation factor at 20 µM; 190,000 tested, 0.34% active; AID 1216;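 active = activation factor of 2 or more at 20 µM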
Target sequence (P34949 whole entry, looked up): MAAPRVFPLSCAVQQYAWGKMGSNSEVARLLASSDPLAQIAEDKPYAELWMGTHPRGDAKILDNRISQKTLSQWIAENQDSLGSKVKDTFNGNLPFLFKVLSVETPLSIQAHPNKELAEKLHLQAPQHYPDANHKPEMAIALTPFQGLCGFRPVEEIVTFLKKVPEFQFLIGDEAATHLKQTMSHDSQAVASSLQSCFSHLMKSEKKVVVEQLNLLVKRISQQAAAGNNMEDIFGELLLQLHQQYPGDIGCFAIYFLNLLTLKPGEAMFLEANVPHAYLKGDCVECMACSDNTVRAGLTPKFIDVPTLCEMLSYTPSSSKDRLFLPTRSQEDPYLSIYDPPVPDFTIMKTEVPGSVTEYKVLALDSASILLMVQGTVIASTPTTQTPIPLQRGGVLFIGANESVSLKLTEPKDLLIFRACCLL
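Test system: Human PMI in coupled enzyme assay | Input: 15 ng/mL PMI | Medium: HEPES-buffered pH 7.4 with magnesium and detergent | Compound: One concentration, 20 µM, in 1% DMSO | Incubation: Enzyme reaction with compound 20 min at room temperature | Detection: Diaphorase-driven resazurin-to-resorufin fluorescence, excitation 544, emission 590 nm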
PMI act: phosphomannose isomerase (human) activation. 190,000 tested, 0.005% active. purified human PMI, coupled resazurin fluorescence, 20 min; active compounds read high; 1 = vehicle control, 0 substrate-free wells. AID 1214. P34949. activation factor at 20 µM;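 active = activation factor of 2 or more at 20 µM, relative to plate controls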
L major viab: Leishmania major promastigote growth inhibition; inhibition, % at 10 µM; 200,000 tested, 9% active; Leishmania major promastigotes, resazurin fluorescence viability; in the data active = inhibition above about 50%;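 also: promastigotes grown with compound for 44 hours at 28 °C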
Numbers without * were called inactive; . = no result shown.

SMILES	HCT116 bCat-KO	HCT116 PTEN-null	PMI act satM6P	PMI act	L major viab
COc1cccc(NC2=Nc3cccc4cccc2c34)c1	87	72	0.9	0.8	38
Cc1cnn(-c2cc(N/N=C/c3ccccc3F)ncn2)c1	21	2.6*	1	1.1	-4
O=C(CN1C(=O)CCC1=O)Nc1nc(-c2ccc(Oc3ccccc3)cc2)cs1	89	89	0.9	0.8	-2
CCOc1ccc(-c2nc(-c3cccnc3)no2)cc1OCC	97	104	1	1	81*
CC(C)(c1ccccc1)c1ccc(OCCCNCCO)cc1	1.8*	9	1	0.9	100*
CCOC(=O)c1c(C)oc2ccc(O)c(CN(C)C)c12	95	84	1	0.9	1
O=[N+]([O-])c1ccc2nc(-[n+]3c(-c4ccccc4)cc(-c4ccccc4)cc3-c3ccccc3)[nH]c2c1	19	11	1.3	1.3	89*
Cc1ccc(NC(=O)C(C)c2ccc([N+](=O)[O-])cc2)cc1Cl (stereo unspecified)	58	46	0.8	0.8	56*
COc1cc(OC)c(C2C3=C(CCCC3=O)Nc3nc4ccccc4n32)cc1OC (stereo unspecified)	93	95	0.9	0.8	99*
COc1ccc(/C=C2/SC(=O)N(CC(=O)Nc3cc(C)on3)C2=O)cc1OC	89	90	0.9	0.8	-4
C(=N/N1CCN(c2ccccc2)CC1)/c1ccncc1	.	.	1	1	25
COc1cccc(/C=N/Nc2ccc(S(=O)(=O)O)cc2)c1O	96	100	2.1*	1.4	-4
O=c1c(S(=O)(=O)c2ccc(Cl)cc2)cn(Cc2ccccc2F)c2ccc(F)cc12	64	65	0.9	0.9	13
FC(F)(F)c1ccc(/C=N/N2CCN(Cc3ccccc3)CC2)cc1	96	89	0.9	0.9	54*
CCOc1ccc(-c2nc(S(=O)(=O)c3ccccc3)c(NCc3cccnc3)o2)cc1	116	106	1.3	1.1	83*
O=S1(=O)CC=C(CSC(=S)NC2CCS(=O)(=O)C2)C1 (stereo unspecified)	.	.	1.1	1	76*
CC1=C(C#N)C(c2cn(-c3ccccc3)nc2-c2cccs2)C(C#N)=C(C)N1	99	93	0.9	0.9	66*
N#CC(C(=O)OC1CCCCC1)c1nc2ccccc2nc1N1CCCCC1 (stereo unspecified)	74	69	1	1	54*
CCC(O)CC(C(=O)NNc1ccccc1)C(=O)NNc1ccccc1 (stereo unspecified)	.	.	2.8*	1.8	72*
COc1ccc(NC(=O)/C(Cl)=C(/Cl)S(=O)(=O)Cc2ccccc2)cn1	4.5*	3.0*	0.9	0.9	42
COc1ccc(-c2nnc(SCC(=O)NCc3ccco3)o2)cc1	91	106	1	1	-7
O=C(O)COc1ccccc1/C=C1\SC(=Nc2ccc(F)cc2)N(c2ccc(F)cc2)C1=O	.	.	1	1	1
Cc1[nH]n(-c2ccccc2)c(=O)c1/C=N/NC(=O)c1cccc([N+](=O)[O-])c1	2.4*	2.6*	1	0.8	-4
O=C(CNC(=O)c1ccccc1F)OCc1nc2ccccc2s1	.	.	1	1	-1
Cc1cc(C)nc(Nc2nc3ccccc3[nH]2)n1	77	83	1	1	35
SMILES	HCT116 bCat-KO	HCT116 PTEN-null	PMI act satM6P	PMI act	L major viab
COc1cccc(C(=O)Oc2ccccc2/C=C\C(=O)c2cc3ccccc3o2)c1	2.2*	1.1*	1.1	1	100*
C=C(C)COc1ccc2c(CC)cc(=O)oc2c1C	87	92	0.9	1	62*
COc1ccc(Nc2nc(NCc3ccco3)nc(N/N=C/c3ccc(O)cc3)n2)cc1	70	76	1.1	1.1	9
N#Cc1c(SCC(=O)Nc2ccccc2)nsc1SCC(=O)Nc1ccccc1	80	92	0.9	0.8	-6
Cc1cc(C)nc(NC2=NC3CCCCC3N2)n1 (stereo unspecified)	70	79	0.9	0.9	64*
O=C(Nc1cccc(O)c1)c1ccc(Br)cc1	97	91	0.9	0.9	9
CO/N=C/c1cccn1-c1nccc(OC)c1C#N	.	.	1	1	-2
COc1ccc(C)cc1S(=O)(=O)N1c2ccccc2CC1C (stereo unspecified)	76	84	1	0.9	100*
O=C1c2ccccc2C(=O)N1CCc1c[nH]c2ccc(O)cc12	.	.	0.7	0.8	-5
Cc1cc(OCCCn2ccnc2)ccc1C(C)C	83	95	1.1	1.1	99*
COC(=O)c1c(NC(=S)NN2CCN(C)CC2)sc2c1CCC(C)C2 (stereo unspecified)	.	.	0.9	0.8	100*
Cc1cccc(C)c1OC1(c2ccccc2)OC(=O)c2ccccc21 (stereo unspecified)	58	57	1.1	1.1	98*
Cc1cc(C(=O)CSc2nnc(-c3ccco3)o2)c(C)n1Cc1ccco1	103	91	0.9	1	4
COc1cccc(-c2nnc3n2N=C(c2cc(OC)ccc2OC)CS3)c1	57	61	1	0.9	27
COc1ccc(C)cc1S(=O)(=O)N(CC(=O)Nc1ccc2c(c1)OCCO2)Cc1ccccc1	63	57	0.9	0.9	74*
COCc1cc(C)nc(OCC(=O)N/N=C/c2ccc(C)o2)c1C#N	.	.	1.1	1.1	0
O=C(O)CCC(=O)N1CCc2cc(S(=O)(=O)N(CCc3ccccc3)Cc3ccccc3)ccc21	88	91	1	1	17
CCCOc1ccc(N2C(=O)CC(SC(=NC)Nc3ccc(F)cc3)C2=O)cc1 (stereo unspecified)	72	76	0.9	0.9	-6
COC(=O)[C@H](Cc1ccccc1)NC(=O)O[C@@H]1C(=O)c2cc(Br)ccc2O[C@H]1c1cccc(OC)c1	85	89	0.9	0.9	-2
COc1cccc(CC2(CO)CCCN(Cc3ccc(CO)o3)C2)c1 (stereo unspecified)	.	.	1	0.9	3
O=S(=O)(NC1CCCC1)c1ccc(S(=O)(=O)N2CCCN(Cc3ccccc3)C2)cc1	70	71	0.9	0.9	84*
Nc1[nH]n2c(=O)c3c(nc2c1N=Nc1ccccc1)CCCC3	12	10	0.7	0.8	91*
CCOc1ccccc1NC(=O)C(Sc1nnnn1C)c1ccccc1 (stereo unspecified)	.	.	0.9	1	6
Cc1ccc(N(CC(O)CN2CCCCC2)S(=O)(=O)c2ccccc2[N+](=O)[O-])cc1 (stereo unspecified)	.	.	0.9	0.9	99*
